Data: ChEMBL document CHEMBL3120087, “3D QSAR studies based in silico screening of 4,5,6-triphenyl-1,2,3,4-tetrahydropyrimidine analogs for anti-inflammatory activity” (2014)

Tests used:
Rattus norvegicus [1] = test: Antiinflammatory activity in rat assessed as reduction of paw edema; assay type: functional
How it was run: (§1)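 Albino rats of either sex (150–200 g), six per group, fasted 12 h with water only. […] Paw volume measured by plethysmometer immediately (initial) and then hourly to 4 h. Mean paw volume ± SEM reported with % inhibition of edema versus control.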

Rattus norvegicus [2] = test: Antiinflammatory activity in albino rat assessed as inhibition of carrageenan-induced paw edema at 20 mg/kg, po administered 1 hr prior to carrageenan challenge measured after 4 hrs relative to vehicle-treated control; assay type: functional; how it was run: as §1
Rattus norvegicus [3] = test: Antiinflammatory activity in albino rat assessed as inhibition of carrageenan-induced paw edema at 20 mg/kg, po administered 1 hr prior to carrageenan challenge measured after 3 hrs relative to vehicle-treated control; assay type: functional; how it was run: as §1
Rattus norvegicus [4] = test: Antiinflammatory activity in albino rat assessed as inhibition of carrageenan-induced paw edema at 20 mg/kg, po administered 1 hr prior to carrageenan challenge measured after 24 hrs relative to vehicle-treated control; assay type: functional
Rattus norvegicus [5] = test: Antiinflammatory activity in albino rat assessed as inhibition of carrageenan-induced paw edema at 20 mg/kg, po administered 1 hr prior to carrageenan challenge measured after 2 hrs relative to vehicle-treated control; assay type: functional; how it was run: as §1
Rattus norvegicus [6] = test: Antiinflammatory activity in albino rat assessed as inhibition of carrageenan-induced paw edema at 20 mg/kg, po administered 1 hr prior to carrageenan challenge measured after 1 hr relative to vehicle-treated control; assay type: functional; how it was run: as §1
[7] = molecular target: T1, Prostaglandin G/H synthase 1 (Ovis aries) (UniProt P05979); test: Inhibition of ovine COX1 using TMPD as substrate at 20 uM incubated for 5 mins prior to substrate addition measured after 5 mins by colorimetry
T1 sequence (whole entry): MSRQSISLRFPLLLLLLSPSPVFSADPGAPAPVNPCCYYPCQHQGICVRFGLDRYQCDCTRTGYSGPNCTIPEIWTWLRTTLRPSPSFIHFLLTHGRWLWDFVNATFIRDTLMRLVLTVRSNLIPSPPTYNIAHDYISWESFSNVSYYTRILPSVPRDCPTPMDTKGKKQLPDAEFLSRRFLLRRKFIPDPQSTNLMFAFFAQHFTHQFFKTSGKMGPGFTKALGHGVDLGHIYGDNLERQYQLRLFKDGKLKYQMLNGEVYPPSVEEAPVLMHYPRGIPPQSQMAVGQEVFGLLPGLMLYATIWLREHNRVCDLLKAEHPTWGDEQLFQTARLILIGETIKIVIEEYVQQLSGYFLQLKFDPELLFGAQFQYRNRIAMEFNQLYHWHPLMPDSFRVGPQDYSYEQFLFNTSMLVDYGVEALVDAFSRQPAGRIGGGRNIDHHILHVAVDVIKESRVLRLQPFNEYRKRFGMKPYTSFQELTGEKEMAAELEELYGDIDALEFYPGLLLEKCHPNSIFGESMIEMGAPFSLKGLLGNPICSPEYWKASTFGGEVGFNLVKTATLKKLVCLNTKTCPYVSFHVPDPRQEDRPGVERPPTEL
How it was run: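 Colorimetric COX assay using peroxidase activity of ovine cyclooxygenase to oxidize TMPD. Assay mixture mixed and incubated at 25 °C for 5 min. Enzyme activity read as absorbance at 590 nm.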

For `N=C1NC(c2ccc(Cl)cc2)=C(CC(=O)O)C(c2cccnc2)N1` (configuration not stated), the “log(activity)” value (Rattus norvegicus [1]) was 0.54.

For `Cc1ccc(C2=C(CC(=O)O)C(c3ccccc3)NC(=N)N2)cc1` (configuration not stated), the “log(activity)” value (Rattus norvegicus [1]) was 0.82.

Compound `Cc1ccc(-c2cc(C(F)(F)F)nn2-c2ccc(S(N)(=O)=O)cc2)cc1` [CELECOXIB] has an inhibition in vivo at 20 mg/kg (Rattus norvegicus [2]) of 17.9%, an inhibition in vivo at 20 mg/kg (Rattus norvegicus [3]) of 32.5% and an inhibition in vivo at 20 mg/kg (Rattus norvegicus [4]) of 6.49%. The inhibition in vivo at 20 mg/kg (Rattus norvegicus [5]) was 41.9% and the inhibition in vivo at 20 mg/kg (Rattus norvegicus [6]) was 48.2%.

In the case of `N=C1NC(c2ccccc2)=C(CC(=O)O)C(c2ccc(Cl)cc2)N1` (configuration not stated), the “log(activity)” value (Rattus norvegicus [1]) is reported as 0.64.

For `N=C1NC(c2ccccc2)=C(CC(=O)O)C(c2ccco2)N1` (configuration not stated), the “log(activity)” value (Rattus norvegicus [1]) was 0.55.

`COc1ccc(C2NC(=N)NC(c3ccc(Cl)cc3)=C2c2ccc(S(C)(=O)=O)cc2)cc1` (configuration not stated) showed an inhibition in vivo at 20 mg/kg (Rattus norvegicus [2]) of 28.6%, an inhibition in vivo at 20 mg/kg (Rattus norvegicus [3]) of 43.6% and an inhibition in vivo at 20 mg/kg (Rattus norvegicus [4]) of 15.6%. The inhibition in vivo at 20 mg/kg (Rattus norvegicus [5]) was 20.5% and the inhibition in vivo at 20 mg/kg (Rattus norvegicus [6]) was 30.2%.

For `N=C1NC(c2ccccc2)=C(CC(=O)O)C(c2cccnc2)N1` (configuration not stated), the “log(activity)” value (Rattus norvegicus [1]) was 0.3.

`N=C1NC(c2ccc(Cl)cc2)=C(CC(=O)O)C(c2cccs2)N1` (configuration not stated) was tested, and the “log(activity)” value (Rattus norvegicus [1]) was 0.64.

For `Cc1ccc(C2=C(CC(=O)O)C(c3ccco3)NC(S)=N2)cc1` (configuration not stated), the “log(activity)” value (Rattus norvegicus [1]) was 0.31.

For `O=C(O)CC1=C(c2ccccc2)N=C(S)NC1c1ccco1` (configuration not stated), the “log(activity)” value (Rattus norvegicus [1]) was 0.57.

`O=C(O)CC1=C(c2ccccc2)N=C(S)NC1c1ccc(Cl)cc1` (configuration not stated) was tested, and the “log(activity)” value (Rattus norvegicus [1]) was 0.88.

`O=C(O)CC1=C(c2ccc(Cl)cc2)N=C(S)NC1c1cccs1` (configuration not stated) was tested, and the “log(activity)” value (Rattus norvegicus [1]) was 0.54.

For `Cc1ccc(C2=C(CC(=O)O)C(c3ccc(Cl)cc3)NC(S)=N2)cc1` (configuration not stated), the “log(activity)” value (Rattus norvegicus [1]) was 0.72.

For `Cc1ccc(C2=C(CC(=O)O)C(c3ccc(Cl)cc3)NC(=N)N2)cc1` (configuration not stated), the “log(activity)” value (Rattus norvegicus [1]) was 0.68.

In the case of `Cc1ccc(C2=C(CC(=O)O)C(c3ccccc3)NC(S)=N2)cc1` (configuration not stated), the “log(activity)” value (Rattus norvegicus [1]) is reported as 0.82.

In the case of `Cc1ccc(C2=C(CC(=O)O)C(c3cccnc3)NC(S)=N2)cc1` (configuration not stated), the “log(activity)” value (Rattus norvegicus [1]) is reported as 0.11.

`COc1ccc(OC)c(C2NC(=O)NC(c3ccc(Cl)cc3)=C2c2ccc(S(N)(=O)=O)cc2)c1` (configuration not stated) gave an inhibition in vivo at 20 mg/kg (Rattus norvegicus [2]) of 14.3%, an inhibition in vivo at 20 mg/kg (Rattus norvegicus [3]) of 24.4% and an inhibition in vivo at 20 mg/kg (Rattus norvegicus [5]) of 28.1%. The inhibition in vivo at 20 mg/kg (Rattus norvegicus [6]) was 18%.

In the case of `CN(C)c1ccc(C2NC(=O)NC(c3ccc(S(C)(=O)=O)cc3)=C2c2ccccc2)cc1` (configuration not stated), the inhibition in vivo at 20 mg/kg (Rattus norvegicus [2]) is reported as 9.52%, the inhibition in vivo at 20 mg/kg (Rattus norvegicus [3]) is reported as 26.9% and the inhibition in vivo at 20 mg/kg (Rattus norvegicus [5]) is reported as 41.4%. The inhibition [7] was 2.36% and the inhibition in vivo at 20 mg/kg (Rattus norvegicus [6]) was 46.9%.

With `O=C(O)CC1=C(c2ccc(Cl)cc2)N=C(S)NC1c1ccco1` (configuration not stated) the “log(activity)” value (Rattus norvegicus [1]) was 0.24.

`COc1ccc(C2NC(S)=NC(c3ccc(C)cc3)=C2CC(=O)O)cc1` (configuration not stated) was tested, and the “log(activity)” value (Rattus norvegicus [1]) was 0.96.

For `COc1ccc(C2NC(S)=NC(c3ccc(Cl)cc3)=C2CC(=O)O)cc1` (configuration not stated), the “log(activity)” value (Rattus norvegicus [1]) was 1.02.

Work on `COc1ccc(C2NC(=S)NC(c3ccc(S(C)(=O)=O)cc3)=C2c2ccccc2)c(OC)c1` (configuration not stated) yielded an inhibition in vivo at 20 mg/kg (Rattus norvegicus [3]) of 10.2%, an inhibition in vivo at 20 mg/kg (Rattus norvegicus [5]) of 26.7% and an inhibition in vivo at 20 mg/kg (Rattus norvegicus [6]) of 15.3%.

In the case of `N=C1NC(c2ccccc2)=C(CC(=O)O)C(c2ccccc2)N1` (configuration not stated), the “log(activity)” value (Rattus norvegicus [1]) is reported as 0.64.

Compound `COc1ccc(OC)c(C2NC(=N)NC(c3ccc(S(C)(=O)=O)cc3)=C2c2ccccc2)c1` (configuration not stated) has an inhibition in vivo at 20 mg/kg (Rattus norvegicus [2]) of 10.7%, an inhibition in vivo at 20 mg/kg (Rattus norvegicus [3]) of 20.3% and an inhibition in vivo at 20 mg/kg (Rattus norvegicus [5]) of 24.3%. For the same compound, the inhibition in vivo at 20 mg/kg (Rattus norvegicus [6]) was 25.2%.

In the case of `CS(=O)(=O)c1ccc(C2=C(c3ccccc3)C(c3ccccc3)NC(=S)N2)cc1` (configuration not stated), the inhibition in vivo at 20 mg/kg (Rattus norvegicus [2]) is reported as 18.4%, the inhibition in vivo at 20 mg/kg (Rattus norvegicus [3]) is reported as 43.1% and the inhibition in vivo at 20 mg/kg (Rattus norvegicus [5]) is reported as 30.9%. It also gave an inhibition in vivo at 20 mg/kg (Rattus norvegicus [6]) of 46.9%.

For `Cc1ccc(C2=C(CC(=O)O)C(c3cccnc3)NC(=N)N2)cc1` (configuration not stated), the “log(activity)” value (Rattus norvegicus [1]) was 0.58.

With `O=C(O)CC1=C(c2ccc(Cl)cc2)N=C(S)NC1c1ccccc1` (configuration not stated) the “log(activity)” value (Rattus norvegicus [1]) was 0.65.

For `COc1ccc(C2NC(=N)NC(c3ccccc3)=C2CC(=O)O)cc1` (configuration not stated), the “log(activity)” value (Rattus norvegicus [1]) was 0.82.

`N=C1NC(c2ccccc2)=C(CC(=O)O)C(c2cccs2)N1` (configuration not stated) was tested, and the “log(activity)” value (Rattus norvegicus [1]) was 0.51.

For `N=C1NC(c2ccc(Cl)cc2)=C(CC(=O)O)C(c2ccccc2)N1` (configuration not stated), the “log(activity)” value (Rattus norvegicus [1]) was 0.78.

For `COc1ccc(C2NC(S)=NC(c3ccccc3)=C2CC(=O)O)cc1` (configuration not stated), the “log(activity)” value (Rattus norvegicus [1]) was 0.92.

For `O=C(O)CC1=C(c2ccccc2)N=C(S)NC1c1ccccc1` (configuration not stated), the “log(activity)” value (Rattus norvegicus [1]) was 0.52.

`COc1ccc(C2NC(=O)NC(c3ccc(S(C)(=O)=O)cc3)=C2c2ccccc2)c(OC)c1` (configuration not stated) showed an inhibition in vivo at 20 mg/kg (Rattus norvegicus [3]) of 39.1%, an inhibition in vivo at 20 mg/kg (Rattus norvegicus [5]) of 28.1% and an inhibition in vivo at 20 mg/kg (Rattus norvegicus [6]) of 21.6%.

In the case of `COc1ccc(C2NC(=N)NC(c3ccc(Cl)cc3)=C2CC(=O)O)cc1` (configuration not stated), the “log(activity)” value (Rattus norvegicus [1]) is reported as 0.92.

With `Cc1ccc(C2=C(CC(=O)O)C(c3ccco3)NC(=N)N2)cc1` (configuration not stated) the “log(activity)” value (Rattus norvegicus [1]) was 0.54.

`Cc1ccc(C2=C(CC(=O)O)C(c3cccs3)NC(S)=N2)cc1` (configuration not stated) was tested, and the “log(activity)” value (Rattus norvegicus [1]) was 0.28.

For `COc1ccc(C2NC(=N)NC(c3ccc(C)cc3)=C2CC(=O)O)cc1` (configuration not stated), the “log(activity)” value (Rattus norvegicus [1]) was 0.88.

For `N=C1NC(c2ccc(Cl)cc2)=C(CC(=O)O)C(c2ccco2)N1` (configuration not stated), the “log(activity)” value (Rattus norvegicus [1]) was 0.56.

`COc1ccc(C2NC(=N)NC(c3ccc(S(C)(=O)=O)cc3)=C2c2ccccc2)cc1OC` (configuration not stated) was tested, and the inhibition in vivo at 20 mg/kg (Rattus norvegicus [2]) was 11.3%, the inhibition in vivo at 20 mg/kg (Rattus norvegicus [3]) was 37.1% and the inhibition in vivo at 20 mg/kg (Rattus norvegicus [4]) was 3.9%. For the same compound, the inhibition in vivo at 20 mg/kg (Rattus norvegicus [5]) was 18.6% and the inhibition in vivo at 20 mg/kg (Rattus norvegicus [6]) was 24.8%.

For `COc1ccc(OC)c(C2NC(=O)NC(c3ccc(S(C)(=O)=O)cc3)=C2c2ccccc2)c1` (configuration not stated), the inhibition in vivo at 20 mg/kg (Rattus norvegicus [2]) was 17.3%, the inhibition in vivo at 20 mg/kg (Rattus norvegicus [3]) was 24.4% and the inhibition in vivo at 20 mg/kg (Rattus norvegicus [5]) was 19.1%. The inhibition in vivo at 20 mg/kg (Rattus norvegicus [6]) was 35.6%.

For `Cc1ccc(C2=C(CC(=O)O)C(c3cccs3)NC(=N)N2)cc1` (configuration not stated), the “log(activity)” value (Rattus norvegicus [1]) was 0.64.

In the case of `O=C(O)CC1=C(c2ccccc2)N=C(S)NC1c1cccs1` (configuration not stated), the “log(activity)” value (Rattus norvegicus [1]) is reported as 0.64.

For `O=C(O)CC1=C(c2ccc(Cl)cc2)N=C(S)NC1c1ccc(Cl)cc1` (configuration not stated), the “log(activity)” value (Rattus norvegicus [1]) was 0.82.

`N=C1NC(c2ccc(Cl)cc2)=C(CC(=O)O)C(c2ccc(Cl)cc2)N1` (configuration not stated) was tested, and the “log(activity)” value (Rattus norvegicus [1]) was 0.74.

`O=C(O)CC1=C(c2ccc(Cl)cc2)N=C(S)NC1c1cccnc1` (configuration not stated) was tested, and the “log(activity)” value (Rattus norvegicus [1]) was 0.35.

With `O=C(O)CC1=C(c2ccccc2)N=C(S)NC1c1cccnc1` (configuration not stated) the “log(activity)” value (Rattus norvegicus [1]) was 0.46.

`CN(C)c1ccc(C2NC(=O)NC(c3ccc(Cl)cc3)=C2c2ccc(S(C)(=O)=O)cc2)cc1` (configuration not stated) showed an inhibition in vivo at 20 mg/kg (Rattus norvegicus [2]) of 16.1%, an inhibition in vivo at 20 mg/kg (Rattus norvegicus [3]) of 28.9% and an inhibition in vivo at 20 mg/kg (Rattus norvegicus [5]) of 27.6%. The inhibition in vivo at 20 mg/kg (Rattus norvegicus [6]) was 18%.
